The source made the active and inactive calls. The rule behind the calls is not given here. A value given as a limit tells only on which side of the number the result lay.

Results on 19 compounds are retold here after ChEMBL document CHEMBL1770125, “Amodiaquine analogues containing NO-donor substructures: synthesis and their preliminary evaluation as potential tools in the treatment of cerebral malaria” (Eur J Med Chem, 2011).

In test [1] the test system is Plasmodium falciparum. The experiment in a line: Antiplasmodial activity against chloroquine-sensitive Plasmodium falciparum D10 assessed as inhibition of parasite LDH activity after 72 hrs by spectrophotometry. In kind it is functional, organism-based. The conditions noted are these: D10, 72 h. The method in brief:
(§1)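 Asynchronous cultures (1-1.5% parasitemia, 1% final haematocrit) in human A+ RBCs were grown in RPMI 1640 with 1% AlbuMax, hypoxanthine, HEPES and glutamine, at 37 °C under 1% O₂/5% CO₂. IC50 is the mean±SD of ≥3 experiments.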

The subject of test [2] is Plasmodium falciparum. The experiment in a line: Antiplasmodial activity against chloroquine-resistant Plasmodium falciparum W2 assessed as inhibition of parasite LDH activity after 72 hrs by spectrophotometry. The test is classed as functional, organism-based. The conditions noted are these: W2, 72 h. The essentials:
as §1

The species entered for test [3] is Rattus norvegicus. The experiment in a line: Vasodilatory activity in pre-contracted Wistar rat aortic rings. The test is classed as functional, Aorta. The essentials: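 Aortic strips, endothelium removed, from male Wistar rats (180-200 g) were held in Krebs-bicarbonate at 37 °C, pH 7.4, gassed with 95% O₂/5% CO₂. After 90 min equilibration they were contracted with 1 μM phenylephrine. Cumulative concentration-response curves were run at plateau, with isometric recording. EC50 is the mean of ≥5 determinations.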

The species entered for test [4] is Rattus norvegicus. As to the kind of experiment: Vasodilatory activity in pre-contracted Wistar rat aortic rings in presence of 1 uM ODQ. In kind it is functional, Aorta. The method in brief: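 Endothelium-denuded aortic strips from male Wistar rats (180-200 g) were kept in Krebs-bicarbonate at 37 °C, pH 7.4. ODQ at 1 μM was added 5 min before contraction with 1 μM phenylephrine. Cumulative relaxation curves were recorded isometrically. EC50 is the mean of ≥5 determinations.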

The test system of test [5] is Plasmodium berghei. The experiment in a line: Antiplasmodial activity against Plasmodium berghei ANKA infected in C57BL/6 mouse assessed as mouse survival at 1.4 mg, ip daily for 5 days relative to control. In kind it is functional. The essentials: (§2)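 C57BL/6 mice aged 6-8 weeks were infected ip with 1x10⁶ PbA-GFP parasitized red blood cells. Parasitemia, motor behaviour, rectal temperature and weight were checked from day 5. Treatment began at late-stage CM, defined by neurological signs (ataxia, paralysis, poor righting, seizures, roll-over, coma). Doses were 100 μL ip daily for 5 days: 1.4 mg in 20% DMSO/20% PEG400/60% saline, 1.15 mg in saline.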

Test [6] has as its system Plasmodium berghei. The experiment in a line: Antiplasmodial activity against Plasmodium berghei ANKA infected in C57BL/6 mouse assessed as reduction in parasitemia at 1 mg, ip daily for 5 days measured upto 24 hrs relative to control. In kind it is functional. Also on record: scale not given: the % may be the effect or the level left.
In test [7] the test system is Plasmodium berghei. As to the kind of experiment: Antiplasmodial activity against Plasmodium berghei ANKA infected in C57BL/6 mouse assessed as mouse survival at 1 mg, ip daily for 5 days relative to control. The test is classed as functional.
For test [8], the system named is Plasmodium berghei. The experiment in a line: Antiplasmodial activity against Plasmodium berghei ANKA infected in C57BL/6 mouse assessed as reduction in parasitemia at 1.4 mg, ip daily for 5 days measured upto 24 hrs relative to control. Also on record: scale not given: the % may be the effect or the level left. In kind it is functional. The method in brief:
as §2

Test [9] concerns Plasmodium berghei. As to the kind of experiment: Antiplasmodial activity against Plasmodium berghei ANKA infected in C57BL/6 mouse assessed as reduction in parasitemia at 1.15 mg, ip daily for 5 days measured after 72 hrs relative to control. In kind it is functional, organism-based. The essentials:
as §2

Test [10] deals with Plasmodium berghei. The experiment in a line: Antiplasmodial activity against Plasmodium berghei ANKA infected in C57BL/6 mouse assessed as reduction in parasitemia at 1 mg, ip daily for 5 days measured after 72 hrs relative to control. The test is classed as functional, organism-based.
Test [11] has as its system Plasmodium berghei. As to the kind of experiment: Antiplasmodial activity against Plasmodium berghei ANKA infected in C57BL/6 mouse assessed as reduction in parasitemia at 1.4 mg, ip daily for 5 days measured after 72 hrs relative to control. In kind it is functional, organism-based. The method in brief: as §2
The test system of test [12] is Plasmodium berghei. The experiment in a line: Antiplasmodial activity against Plasmodium berghei ANKA infected in C57BL/6 mouse assessed as reduction in parasitemia at 1.15 mg, ip daily for 5 days measured upto 24 hrs relative to control. The test is classed as functional, organism-based. The method in brief:
as §2

Test [13] has as its system Plasmodium berghei. The experiment in a line: Antiplasmodial activity against Plasmodium berghei ANKA infected in C57BL/6 mouse assessed as mouse survival 1.15 mg, ip daily for 5 days relative to control. The test is classed as functional, organism-based. The method in brief: as §2
The mark [14] stands for this setting: Rattus norvegicus, Aorta, read-out: EC50.

In general, IC50 refers to the concentration needed to halve the response being measured. For `O=[N+]([O-])OCCN1CCNCC1`, the IC50 in the test with Plasmodium falciparum [1] and with Plasmodium falciparum [2] was over 5 µM each time.

In general, EC50 refers to the midpoint of the concentration-response curve. Take `CN(C)CCCOc1no[n+]([O-])c1-c1ccccc1`: in the test listed under Rattus norvegicus [3] (setting [14]), the EC50 was found to be 0.03 µM. For the same compound, the IC50 in the test on Plasmodium falciparum [1] was over 5 µM; with Plasmodium falciparum [2], 4.94 µM.

In the case of `O=[N+]([O-])OCCCNCc1cc(Nc2ccnc3cc(Cl)ccc23)ccc1O`, the EC50 in the test listed under Rattus norvegicus [4] (setting [14]) was 11 µM; in the test listed under Rattus norvegicus [3] (setting [14]), 0.42 µM. In addition, the values for the IC50 in the test with Plasmodium falciparum [1] and with Plasmodium falciparum [2] were 0.027 µM and 0.062 µM, respectively.

As for `O=[N+]([O-])OCC1CCNCC1`, the IC50 in the test on Plasmodium falciparum [1] and in the test on Plasmodium falciparum [2] was over 5 µM in each case.

As for `O=[N+]([O-])OCCN1CCN(Cc2cc(Nc3ccnc4cc(Cl)ccc34)ccc2O)CC1`, the EC50 in the test listed under Rattus norvegicus [4] (setting [14]) was 6.5 µM; in the test filed under Rattus norvegicus [3] (setting [14]), 0.12 µM. In addition, the IC50 is 0.055 µM with Plasmodium falciparum [1] and 0.138 µM with Plasmodium falciparum [2].

In the case of `CCNCCCCCCO[N+](=O)[O-]`, the IC50 in the test with Plasmodium falciparum [1] and in the test with Plasmodium falciparum [2] was over 5 µM in each case.

Turning to `CCN(CCCO[N+](=O)[O-])Cc1cc(Nc2ccnc3cc(Cl)ccc23)ccc1O`, the EC50 came to 3.3 µM in the test filed under Rattus norvegicus [4] (setting [14]) and 0.45 µM in the test listed under Rattus norvegicus [3] (setting [14]). For the same compound, the IC50 with Plasmodium falciparum [1] was 0.027 µM; with Plasmodium falciparum [2], 0.031 µM.

As for `CCN(CCOc1no[n+]([O-])c1S(=O)(=O)c1ccccc1)Cc1cc(Nc2ccnc3cc(Cl)ccc23)ccc1O.Cl.Cl.Cl`, the Survival worked out at 23% with Plasmodium berghei [5] and 8% with Plasmodium berghei [7]. Further, the results for the Activity in the test on Plasmodium berghei [6] and in the test on Plasmodium berghei [8] were 72% and 76%, respectively. Also, the outcome in the test on Plasmodium berghei [9], with Plasmodium berghei [10] and with Plasmodium berghei [11] was Active. Also, the EC50 in the test filed under Rattus norvegicus [4] (setting [14]) amounted to 1 µM; in the test filed under Rattus norvegicus [3] (setting [14]), 0.017 µM. The IC50 in the test on Plasmodium falciparum [1] stood at 0.046 µM; with Plasmodium falciparum [2], 0.152 µM.

With `CN(C)CCCOc1no[n+]([O-])c1S(=O)(=O)c1ccccc1`, the EC50 was over 10 µM in the test listed under Rattus norvegicus [4] (setting [14]) and 14.3 µM in the test filed under Rattus norvegicus [3] (setting [14]). In addition, the IC50 with Plasmodium falciparum [1] and in the test on Plasmodium falciparum [2] was over 5 µM in each case.

For `O=[N+]([O-])OCCC1CCNCC1`, the IC50 with Plasmodium falciparum [1] and in the test on Plasmodium falciparum [2] was over 5 µM throughout.

For `CCN(CC)Cc1cc(Nc2ccnc3cc(Cl)ccc23)ccc1O.Cl`, the EC50 result in the test filed under Rattus norvegicus [4] and in the test listed under Rattus norvegicus [3] was “Not Active” each time. The IC50 with Plasmodium falciparum [1] turned out to be 0.012 µM; in the test on Plasmodium falciparum [2] it was 0.016 µM. The result in the test with Plasmodium berghei [10] was Active.

For the compound `CCN(CCCCCCO[N+](=O)[O-])Cc1cc(Nc2ccnc3cc(Cl)ccc23)ccc1O`, the results for the EC50 in the test filed under Rattus norvegicus [4] (setting [14]) and in the test filed under Rattus norvegicus [3] (setting [14]) were over 30 µM and 0.45 µM, respectively. Further, the IC50 in the test on Plasmodium falciparum [1] amounted to 0.031 µM; with Plasmodium falciparum [2] it was 0.028 µM.

In the case of `CCN(CCOc1no[n+]([O-])c1-c1ccccc1)Cc1cc(Nc2ccnc3cc(Cl)ccc23)ccc1O`, the concentration for a half-maximal effect (EC50) was over 10 µM in the test listed under Rattus norvegicus [4] (setting [14]) and 1.2 µM in the test filed under Rattus norvegicus [3] (setting [14]). Moreover, the IC50 with Plasmodium falciparum [1] came to 0.023 µM; in the test on Plasmodium falciparum [2], 0.024 µM.

As to `O=[N+]([O-])OCCCN1CCN(Cc2cc(Nc3ccnc4cc(Cl)ccc34)ccc2O)CC1`, the EC50 in the test listed under Rattus norvegicus [4] (setting [14]) was 3.6 µM; in the test filed under Rattus norvegicus [3] (setting [14]), 0.079 µM. The IC50 in the test with Plasmodium falciparum [1] amounted to 0.018 µM; with Plasmodium falciparum [2] it was 0.034 µM.

As for `O=[N+]([O-])OCCCN1CCNCC1`, the IC50 with Plasmodium falciparum [1] and in the test on Plasmodium falciparum [2] was over 5 µM each time.

For the compound `O=[N+]([O-])OCC1CCN(Cc2cc(Nc3ccnc4cc(Cl)ccc34)ccc2O)CC1`, the figures for the EC50 in the test listed under Rattus norvegicus [4] (setting [14]) and in the test filed under Rattus norvegicus [3] (setting [14]) were over 30 µM and 0.1 µM, respectively. Besides, the IC50 in the test with Plasmodium falciparum [1] turned out to be 0.019 µM; in the test with Plasmodium falciparum [2], 0.028 µM.

As for `CCNCCCCC(CO[N+](=O)[O-])O[N+](=O)[O-]` (stereo not given), the IC50 with Plasmodium falciparum [1] and in the test with Plasmodium falciparum [2] was over 5 µM each time.

Regarding `CCN(CCCCC(CO[N+](=O)[O-])O[N+](=O)[O-])Cc1cc(Nc2ccnc3cc(Cl)ccc23)ccc1O` (stereo not given), the result with Plasmodium berghei [12] was inactive. Also, the outcome in the test on Plasmodium berghei [9] and with Plasmodium berghei [10] was Active. Besides, the figures for the EC50 in the test listed under Rattus norvegicus [4] (setting [14]) and in the test listed under Rattus norvegicus [3] (setting [14]) were over 30 µM and 0.22 µM, respectively. Besides, the Survival entry with Plasmodium berghei [13] is “inactive”. Also, the values for the IC50 in the test on Plasmodium falciparum [1] and with Plasmodium falciparum [2] were 0.038 µM and 0.021 µM, respectively.

As for `O=[N+]([O-])OCCC1CCN(Cc2cc(Nc3ccnc4cc(Cl)ccc34)ccc2O)CC1`, the EC50 is over 30 µM in the test filed under Rattus norvegicus [4] (setting [14]) and 0.1 µM in the test listed under Rattus norvegicus [3] (setting [14]). Also, the IC50 turned out to be 0.019 µM with Plasmodium falciparum [1] and 0.025 µM in the test with Plasmodium falciparum [2].
